Measured values: ChEMBL document CHEMBL4354828, “Discovery of Taniborbactam (VNRX-5133): A Broad-Spectrum Serine- and Metallo-β-lactamase Inhibitor for Carbapenem-Resistant Bacterial Infections” (J Med Chem, 2020)
Converted amounts (≈) assume the structure as drawn.

Legend:
[1] = Inhibition of bacterial OXA-48 using nitrocefin as substrate preincubated for 15 mins followed by susbtrate addition and measured after 10 mins by spectrophotometric method; design: species or system Bacteria
[2] = tested on: Klebsiella pneumoniae ATCC BAA-1705; assay: Inhibition of KPC-2 in Klebsiella pneumoniae ATCC BAA 1705 assessed as piperacillin antibacterial activity at 16 ug/ml after 16 to 20 hrs by CLSI-based microbroth dilution method (Rvb > […] ug/ml)
[3] = Inhibition of bacterial KPC-2 using imipenem as substrate preincubated for 15 mins followed by susbtrate addition and measured after 10 mins by spectrophotometric method; design: species or system Bacteria
Klebsiella pneumoniae [4] = assay: Inhibition of VIM-27/CTX-M-15/SHV-11/OXA-1 in Klebsiella pneumoniae CDC-0040 assessed as meropenem antibacterial activity at 4 ug/ml after 16 to 20 hrs by CLSI-based microbroth dilution method
Klebsiella pneumoniae [5] = assay: Inhibition of VIM-27/CTX-M-15/SHV-11/OXA-1 in Klebsiella pneumoniae CDC-0040 assessed as piperacillin antibacterial activity at 16 ug/ml after 16 to 20 hrs by CLSI-based microbroth dilution method
Escherichia coli [6] = assay: Inhibition of NDM in Escherichia coli CDC-0452 assessed as cefepime antibacterial activity after 16 to 20 hrs by CLSI-based microbroth dilution method (reference value: […] ug/ml)
Klebsiella pneumoniae [7] = assay: Inhibition of OXA-232/OXA-9/TEM-1A/CTX-M-15/OXA-1 in Klebsiella pneumoniae CDC-0066 assessed as cefepime antibacterial activity at 8 ug/ml after 16 to 20 hrs by CLSI-based microbroth dilution method (Rvb > […] ug/ml)
[8] = Inhibition of bacterial VIM-2 using nitrocefin as substrate preincubated for 15 mins followed by susbtrate addition and measured after 10 mins by spectrophotometric method; design: species or system Bacteria
How it was run: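 Purified β-lactamase inhibition. IC50 values are the average of duplicates unless otherwise indicated.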

Pseudomonas aeruginosa [9] = assay: Inhibition of KPC-2/PDC-42 in Pseudomonas aeruginosa CDC-0356 assessed as piperacillin antibacterial activity at 16 ug/ml after 16 to 20 hrs by CLSI-based microbroth dilution method (Rvb > […] ug/ml)
Pseudomonas aeruginosa [10] = assay: Inhibition of KPC-2/PDC-42 in Pseudomonas aeruginosa CDC-0356 assessed as meropenem antibacterial activity at 4 ug/ml after 16 to 20 hrs by CLSI-based microbroth dilution method (reference value: […] ug/ml)
Escherichia coli [11] = assay: Inhibition of NDM-1/CMY-6/OXA-1 in Escherichia coli CDC-0055 assessed as meropenem antibacterial activity at 4 ug/ml after 16 to 20 hrs by CLSI-based microbroth dilution method (reference value: […] ug/ml)
Escherichia coli [12] = assay: Inhibition of NDM-1/CMY-6/OXA-1 in Escherichia coli CDC-0055 assessed as cefepime antibacterial activity at 8 ug/ml after 16 to 20 hrs by CLSI-based microbroth dilution method
How it was run: (§1)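 MDR β-lactamase-producing Gram-negative clinical isolates. […] MIC was reported as the inhibitor concentration that restores the partner's antibacterial activity.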

Pseudomonas aeruginosa [13] = assay: Inhibition of VIM in Pseudomonas aeruginosa CDC-0457 assessed as meropenem antibacterial activity at 4 ug/ml after 16 to 20 hrs by CLSI-based microbroth dilution method
[14] = target: Beta-lactamase VIM-2 (Pseudomonas aeruginosa) (UniProt Q9K2N0); assay: Inhibition of VIM-2 in Pseudomonas aeruginosa assessed as meropenem antibacterial activity at 4 ug/ml after 16 to 20 hrs by CLSI-based microbroth dilution method (Rvb >= […] ug/ml)
[15] = tested on: Klebsiella pneumoniae ATCC BAA-1705; assay: Inhibition of KPC-2 in Klebsiella pneumoniae ATCC BAA 1705 assessed as cefepime antibacterial activity at 8 ug/ml after 16 to 20 hrs by CLSI-based microbroth dilution method; how it was run: as §1
Klebsiella pneumoniae [16] = assay: Inhibition of KPC-2/SHV12/TEM-1 in Klebsiella pneumoniae CDC-0361 assessed as meropenem antibacterial activity at 4 ug/ml after 16 to 20 hrs by CLSI-based microbroth dilution method (reference value: […] ug/ml)
Klebsiella pneumoniae [17] = assay: Inhibition of KPC-2 in Klebsiella pneumoniae assessed as meropenem antibacterial activity at 4 ug/ml after 16 to 20 hrs by CLSI-based microbroth dilution method (Rvb >= […] ug/ml)
[18] = Inhibition of bacterial AmpC using nitrocefin as substrate preincubated for 15 mins followed by susbtrate addition and measured after 10 mins by spectrophotometric method; design: species or system Bacteria
Escherichia coli [19] = assay: Inhibition of NDM in Escherichia coli CDC-0452 assessed as meropenem antibacterial activity at 4 ug/ml after 16 to 20 hrs by CLSI-based microbroth dilution method (reference value: […] ug/ml)
Klebsiella pneumoniae [20] = assay: Inhibition of OXA-48 in Klebsiella pneumoniae assessed as meropenem antibacterial activity at 4 ug/ml after 16 to 20 hrs by CLSI-based microbroth dilution method (Rvb >= […] ug/ml)
Klebsiella pneumoniae [21] = assay: Inhibition of VIM-4 in Klebsiella pneumoniae assessed as meropenem antibacterial activity at 4 ug/ml after 16 to 20 hrs by CLSI-based microbroth dilution method (Rvb >= […] ug/ml)
Klebsiella pneumoniae [22] = assay: Inhibition of KPC-2/SHV12/TEM-1 in Klebsiella pneumoniae CDC-0361 assessed as piperacillin antibacterial activity at 16 ug/ml after 16 to 20 hrs by CLSI-based microbroth dilution method (Rvb > […] ug/ml)
Escherichia coli [23] = assay: Inhibition of NDM-1/CMY-6/OXA-1 in Escherichia coli CDC-0055 assessed as piperacillin antibacterial activity at 16 ug/ml after 16 to 20 hrs by CLSI-based microbroth dilution method; how it was run: as §1
Klebsiella pneumoniae [24] = assay: Inhibition of OXA-232/OXA-9/TEM-1A/CTX-M-15/OXA-1 in Klebsiella pneumoniae CDC-0066 assessed as meropenem antibacterial activity at 4 ug/ml after 16 to 20 hrs by CLSI-based microbroth dilution method (reference value: […] ug/ml)
[25] = tested on: Klebsiella pneumoniae ATCC BAA-1705; assay: Inhibition of KPC-2 in Klebsiella pneumoniae ATCC BAA 1705 assessed as meropenem antibacterial activity at 4 ug/ml after 16 to 20 hrs by CLSI-based microbroth dilution method (reference value: […] ug/ml)
Klebsiella pneumoniae [26] = assay: Inhibition of KPC-2/SHV12/TEM-1 in Klebsiella pneumoniae CDC-0361 assessed as cefepime antibacterial activity at 8 ug/ml after 16 to 20 hrs by CLSI-based microbroth dilution method (reference value: […] ug/ml)
Klebsiella pneumoniae [27] = assay: Inhibition of OXA-232/OXA-9/TEM-1A/CTX-M-15/OXA-1 in Klebsiella pneumoniae CDC-0066 assessed as piperacillin antibacterial activity at 16 ug/ml after 16 to 20 hrs by CLSI-based microbroth dilution method (Rvb > […] ug/ml)
Klebsiella pneumoniae [28] = assay: Inhibition of VIM-27/CTX-M-15/SHV-11/OXA-1 in Klebsiella pneumoniae CDC-0040 assessed as cefepime antibacterial activity at 8 ug/ml after 16 to 20 hrs by CLSI-based microbroth dilution method
Pseudomonas aeruginosa [29] = assay: Inhibition of VIM in Pseudomonas aeruginosa CDC-0457 assessed as cefepime antibacterial activity at 8 ug/ml after 16 to 20 hrs by CLSI-based microbroth dilution method
Pseudomonas aeruginosa [30] = assay: Inhibition of KPC-2/PDC-42 in Pseudomonas aeruginosa CDC-0356 assessed as cefepime antibacterial activity at 8 ug/ml after 16 to 20 hrs by CLSI-based microbroth dilution method (Rvb > […] ug/ml)
Pseudomonas aeruginosa [31] = assay: Inhibition of VIM in Pseudomonas aeruginosa CDC-0457 assessed as piperacillin antibacterial activity at 16 ug/ml after 16 to 20 hrs by CLSI-based microbroth dilution method
Escherichia coli [32] = assay: Inhibition of NDM in Escherichia coli CDC-0452 assessed as piperacillin antibacterial activity at 16 ug/ml after 16 to 20 hrs by CLSI-based microbroth dilution method (Rvb > […] ug/ml)

## NCc1ccc(CC(=O)N[C@H]2Cc3cccc(C(=O)O)c3OB2O)cc1
[1]
  IC50: 1800 nM
[2]
  MIC: 2 µg/mL (≈ 5.65 µM)
[3]
  IC50: 40 nM
Klebsiella pneumoniae [4]
  MIC: > 16 µg/mL
Klebsiella pneumoniae [5]
  MIC: > 16 µg/mL
Escherichia coli [6]
  MIC: 2 µg/mL (≈ 5.65 µM)
Klebsiella pneumoniae [7]
  MIC: 4 µg/mL (≈ 11.3 µM)
[8]
  IC50: 270 nM
Pseudomonas aeruginosa [9]
  MIC: 2 µg/mL (≈ 5.65 µM)
Pseudomonas aeruginosa [10]
  MIC: 1 µg/mL (≈ 2.82 µM)
Escherichia coli [11]
  MIC: 1 µg/mL (≈ 2.82 µM)
Escherichia coli [12]
  MIC: 4 µg/mL (≈ 11.3 µM)
Pseudomonas aeruginosa [13]
  MIC: > 16 µg/mL
[14]
  MIC: 8 µg/mL (≈ 22.6 µM)
[15]
  MIC: 0.06 µg/mL (≈ 0.169 µM)
Klebsiella pneumoniae [16]
  MIC: 0.0079 µg/mL (≈ 0.0223 µM)
Klebsiella pneumoniae [17]
  MIC: 0.5 µg/mL (≈ 1.41 µM)
[18]
  IC50: 12 nM
Escherichia coli [19]
  MIC: 2 µg/mL (≈ 5.65 µM)
Klebsiella pneumoniae [20]
  MIC: 1 µg/mL (≈ 2.82 µM)
Klebsiella pneumoniae [21]
  MIC: 4 µg/mL (≈ 11.3 µM)
Klebsiella pneumoniae [22]
  MIC: 0.5 µg/mL (≈ 1.41 µM)
Escherichia coli [23]
  MIC: 16 µg/mL (≈ 45.2 µM)
Klebsiella pneumoniae [24]
  MIC: 4 µg/mL (≈ 11.3 µM)
[25]
  MIC: 0.0079 µg/mL (≈ 0.0223 µM)
Klebsiella pneumoniae [26]
  MIC: 0.0079 µg/mL (≈ 0.0223 µM)
Klebsiella pneumoniae [27]
  MIC: > 16 µg/mL
Klebsiella pneumoniae [28]
  MIC: > 16 µg/mL
Pseudomonas aeruginosa [29]
  MIC: 8 µg/mL (≈ 22.6 µM)
Pseudomonas aeruginosa [30]
  MIC: 2 µg/mL (≈ 5.65 µM)
Pseudomonas aeruginosa [31]
  MIC: > 16 µg/mL
Escherichia coli [32]
  MIC: 8 µg/mL (≈ 22.6 µM)

## NCCN[C@H]1CC[C@@H](CC(=O)N[C@H]2Cc3cccc(C(=O)O)c3OB2O)CC1
[1]
  IC50: 670 nM
[3]
  IC50: 30 nM
[8]
  IC50: 130 nM
[14]
  MIC: 0.5 µg/mL (≈ 1.28 µM)
Klebsiella pneumoniae [17]
  MIC: 8 µg/mL (≈ 20.6 µM)
[18]
  IC50: 35 nM
Klebsiella pneumoniae [20]
  MIC: 8 µg/mL (≈ 20.6 µM)
Klebsiella pneumoniae [21]
  MIC: 4 µg/mL (≈ 10.3 µM)

## NCC(=O)N[C@H]1CC[C@H](CC(=O)N[C@H]2Cc3cccc(C(=O)O)c3OB2O)CC1
[1]
  IC50: 355 nM
[3]
  IC50: 34 nM
[8]
  IC50: 594 nM
[14]
  MIC: 8 µg/mL (≈ 19.8 µM)
Klebsiella pneumoniae [17]
  MIC: 2 µg/mL (≈ 4.96 µM)
[18]
  IC50: 6 nM
Klebsiella pneumoniae [20]
  MIC: 8 µg/mL (≈ 19.8 µM)
Klebsiella pneumoniae [21]
  MIC: 8 µg/mL (≈ 19.8 µM)

## NC[C@H]1CC[C@H](CC(=O)N[C@H]2Cc3cccc(C(=O)O)c3OB2O)CC1
[1]
  IC50: 1800 nM
[3]
  IC50: 100 nM
[8]
  IC50: 1600 nM
[14]
  MIC: 4 µg/mL (≈ 11.1 µM)
Klebsiella pneumoniae [17]
  MIC: 1 µg/mL (≈ 2.78 µM)
[18]
  IC50: 25 nM
Klebsiella pneumoniae [20]
  MIC: 2 µg/mL (≈ 5.55 µM)
Klebsiella pneumoniae [21]
  MIC: 8 µg/mL (≈ 22.2 µM)

## CS(=O)(=O)NCCN[C@H]1CC[C@H](CC(=O)N[C@H]2Cc3cccc(C(=O)O)c3OB2O)CC1
[1]
  IC50: 499 nM
[3]
  IC50: 17 nM
[8]
  IC50: 110 nM
[14]
  MIC: 16 µg/mL (≈ 34.2 µM)
Klebsiella pneumoniae [17]
  MIC: 4 µg/mL (≈ 8.56 µM)
[18]
  IC50: 6 nM
Klebsiella pneumoniae [20]
  MIC: 8 µg/mL (≈ 17.1 µM)
Klebsiella pneumoniae [21]
  MIC: 8 µg/mL (≈ 17.1 µM)

## O=C(C[C@H]1CC[C@H](NCCO)CC1)N[C@H]1Cc2cccc(C(=O)O)c2OB1O
[1]
  IC50: 7550 nM
[3]
  IC50: 17 nM
[8]
  IC50: 1400 nM
[14]
  MIC: 4 µg/mL (≈ 10.2 µM)
Klebsiella pneumoniae [17]
  MIC: 2 µg/mL (≈ 5.12 µM)
[18]
  IC50: 10 nM
Klebsiella pneumoniae [20]
  MIC: 2 µg/mL (≈ 5.12 µM)
Klebsiella pneumoniae [21]
  MIC: 0.5 µg/mL (≈ 1.28 µM)

## O=C(O)CN[C@H]1CC[C@H](CC(=O)N[C@H]2Cc3cccc(C(=O)O)c3OB2O)CC1
[1]
  IC50: 3140 nM
[3]
  IC50: 19 nM
[8]
  IC50: 2400 nM
[14]
  MIC: 16 µg/mL (≈ 39.6 µM)
Klebsiella pneumoniae [17]
  MIC: 4 µg/mL (≈ 9.9 µM)
[18]
  IC50: 6 nM
Klebsiella pneumoniae [20]
  MIC: 8 µg/mL (≈ 19.8 µM)
Klebsiella pneumoniae [21]
  MIC: 32 µg/mL (≈ 79.2 µM)
